Only a selection was taken, and hits are over-represented in it overall.
KDM4C inh: blocks human GASC-1 (KDM4C) demethylase activity | Q9H3R0 | GST-KDM4C 2-372, H3K9me3 peptide, LANCE TR-FRET | inhibition, % at 12.5 µM | 96,000 compounds, 0.15% hits | AID 720574;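 active means mean replicate inhibition above about 25%, with at least 55% of replicates also reaching it, limit read from the data, passing the limit was not always enough; inconclusive means only one of those two conditions met; inactive means neither condition met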
Target sequence (Q9H3R0 2-372 limits assumed): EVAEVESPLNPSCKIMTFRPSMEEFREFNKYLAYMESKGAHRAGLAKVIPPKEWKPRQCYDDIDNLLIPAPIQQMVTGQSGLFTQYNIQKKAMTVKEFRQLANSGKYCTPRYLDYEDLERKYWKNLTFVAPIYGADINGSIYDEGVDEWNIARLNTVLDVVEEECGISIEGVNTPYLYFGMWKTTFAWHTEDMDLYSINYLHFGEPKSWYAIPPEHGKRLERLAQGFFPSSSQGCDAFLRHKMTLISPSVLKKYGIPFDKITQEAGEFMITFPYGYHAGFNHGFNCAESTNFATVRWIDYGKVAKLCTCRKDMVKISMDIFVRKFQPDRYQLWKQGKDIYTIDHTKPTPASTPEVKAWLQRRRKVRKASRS
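Test system – GST-tagged GASC-1 (JMJD2C) catalytic fragment, aa 2-372 · Medium – HEPES buffer, pH 7.5, plus ascorbate · Reagent – H3K9me3 peptide with Fe(II)/2OG · Compound – one test concentration per compound · Timing – 30 min reaction, 60 min detection, RT · Technique – TR-FRET with Eu antibody and ULight streptavidin, EDTA stop · Read-out basis – inhibition from TR-FRET ratio decrease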
IDH1 mut inh: inhibitors of human IDH1 R132H; AID 624101; IDH1 R132H reductase, diaphorase/resazurin fluorescence, 60 min; O75874; 70,000 compounds, 0.18% hits; inhibition, % at 10 µM; in the data active means inhibition above about 34%; inconclusive means no clear call, values can overlap the other calls; inactive means below about 11%
Pf Dd2 inh: blocks growth of Plasmodium falciparum Dd2 parasites; P. falciparum Dd2 growth, SYBR Green, 72 h; hits give low values; activity change, % at 10 µM; 94,000 compounds, 2.3% hits; in the data active means activity change below about -80%; inconclusive means no clear call, values can overlap the other calls
A number is an active result.

What do the screens show for `COc1ccc(S(=O)(=O)N(C)C[C@@H]2OCCCC[C@@H](C)Oc3ccc(NC(=O)Nc4ccc5c(c4)OCO5)cc3C(=O)N([C@@H](C)CO)C[C@H]2C)cc1`?
KDM4C inh: inactive; IDH1 mut inh: inactive; Pf Dd2 inh: -82

Results for Cc1ccccc1S(=O)(=O)N(C)C[C@@H]1OCc2ccccc2-c2c(n(C)c3ccccc23)C(=O)N([C@@H](C)CO)C[C@@H]1C ?
KDM4C inh: inactive; IDH1 mut inh: inactive; Pf Dd2 inh: -89

Results for CCNC(=O)C[C@@H]1CC[C@@H]2[C@@H](COc3ccc(NC(=O)c4ccccc4)cc3C(=O)N2C)O1 ?
KDM4C inh: inactive; Pf Dd2 inh: inactive

What do the screens show for `C[C@H]1CN([C@@H](C)CO)C(=O)c2c(c3ccccc3n2C)-c2ccccc2CO[C@@H]1CN(C)S(=O)(=O)c1cccc(C#N)c1`?
KDM4C inh: inactive; Pf Dd2 inh: inactive

What do the screens show for `C[C@H](CO)N1C[C@H](C)[C@H](CN(C)S(=O)(=O)c2ccc(Cl)cc2)Oc2ccc(NC(=O)CCCN(C)C)cc2CC1=O`?
KDM4C inh: inactive; Pf Dd2 inh: inactive

Results for Cc1ccc(S(=O)(=O)N(C)C[C@@H]2OCCCC[C@@H](C)Oc3ccc(NC(=O)C4CCCCC4)cc3C(=O)N([C@@H](C)CO)C[C@H]2C)cc1 ?
KDM4C inh: inactive; Pf Dd2 inh: inactive

Results for C[C@H](NC(=O)N(C)C[C@@H]1OCc2ccccc2-c2ccccc2C(=O)N([C@@H](C)CO)C[C@H]1C)c1ccccc1 ?
KDM4C inh: inactive; Pf Dd2 inh: inactive

Results for COc1ccc(S(=O)(=O)N(C)C[C@@H]2OCc3ccccc3-c3c(n(C)c4ccccc34)C(=O)N([C@@H](C)CO)C[C@@H]2C)cc1 ?
KDM4C inh: inactive; IDH1 mut inh: inactive; Pf Dd2 inh: -87

How did Cc1noc(C)c1S(=O)(=O)N(C)C[C@@H]1OCCCC[C@@H](C)Oc2ccc(NS(C)(=O)=O)cc2C(=O)N([C@H](C)CO)C[C@@H]1C do in these assays?
KDM4C inh: inactive; IDH1 mut inh: inactive; Pf Dd2 inh: inactive

How did COc1ccccc1-c1ccc([C@@H]2[C@@H]3CN(S(=O)(=O)c4ccc(-c5ccccc5)cc4)C[C@H]2N3)cc1 do in these assays?
KDM4C inh: inactive; Pf Dd2 inh: -89

How did C[C@@H]1CCCCO[C@H](CN(C)C(=O)Cc2ccccc2)[C@H](C)CN([C@@H](C)CO)C(=O)c2cc(NC(=O)Nc3ccc(C(F)(F)F)cc3)ccc2O1 do in these assays?
KDM4C inh: inactive; Pf Dd2 inh: inactive

How did C[C@@H]1CCCCO[C@@H](CN(C)C(=O)C2CCCCC2)[C@H](C)CN([C@@H](C)CO)C(=O)c2cc(NC(=O)c3ccccc3)ccc2O1 do in these assays?
KDM4C inh: inactive; Pf Dd2 inh: inactive

Results for C[C@H]1CCCCO[C@@H](CN(C)C(=O)Nc2ccc3c(c2)OCO3)[C@@H](C)CN([C@@H](C)CO)C(=O)c2cc(NC(=O)c3ccncc3)ccc2O1 ?
KDM4C inh: inactive; IDH1 mut inh: inactive; Pf Dd2 inh: inactive

How did C[C@@H]1CN([C@@H](C)CO)C(=O)c2cccc(NS(=O)(=O)c3ccccc3)c2O[C@@H]1CN(C)Cc1ccc(Oc2ccccc2)cc1 do in these assays?
KDM4C inh: inactive; Pf Dd2 inh: inactive

How did CC(C)CC#Cc1ccc2c(c1)O[C@@H](CN(C)Cc1cccc(F)c1)[C@@H](C)CN([C@H](C)CO)S2(=O)=O do in these assays?
KDM4C inh: inactive; IDH1 mut inh: inactive; Pf Dd2 inh: inactive

How did C[C@H](CO)N1C[C@H](C)[C@@H](CN(C)C(=O)C2CCCCC2)OCCCC[C@H](C)Oc2ccc(NC(=O)c3ccccc3)cc2C1=O do in these assays?
KDM4C inh: inactive; IDH1 mut inh: inactive; Pf Dd2 inh: inactive

How did Cc1noc(C)c1S(=O)(=O)Nc1ccc2c(c1)C(=O)N([C@H](C)CO)C[C@H](C)[C@H](CN(C)C(=O)c1ccncc1)OCCCC[C@H](C)O2 do in these assays?
KDM4C inh: inactive; IDH1 mut inh: inactive; Pf Dd2 inh: inactive

Results for COc1ccc(S(=O)(=O)Nc2ccc3c(c2)C(=O)N([C@@H](C)CO)C[C@H](C)[C@H](CN(C)S(=O)(=O)c2ccc(OC)cc2)OCCCC[C@@H](C)O3)cc1 ?
KDM4C inh: inactive; Pf Dd2 inh: inactive

How did COc1ccc(-c2cnc3c(c2)C(=O)N([C@@H](C)CO)C[C@H](C)[C@H](CN(C)S(=O)(=O)c2ccc(OC)cc2)O3)cc1 do in these assays?
KDM4C inh: inactive; IDH1 mut inh: inactive; Pf Dd2 inh: -83

Results for CO[C@@H]1CN(C)C(=O)c2ccc(NC(=O)NC(C)C)cc2OC[C@H](C)N(C(=O)CC2CC2)C[C@@H]1C ?
KDM4C inh: 51; IDH1 mut inh: inactive; Pf Dd2 inh: inactive

What do the screens show for `O=S(=O)(Cc1ccccc1)N1CCCCN2[C@H](CO)[C@H](c3ccc(-c4cncnc4)cc3)[C@@H]2C1`?
KDM4C inh: inactive; Pf Dd2 inh: inactive

Results for CN1C[C@@H]2[C@H](c3ccccc31)[C@H](CO)N2C(=O)C1CCOCC1 ?
KDM4C inh: inactive; Pf Dd2 inh: inactive

Source: PubChem
